Measurements: ChEMBL document CHEMBL1137851, “2-Substituted benzoxazinone analogues as anti-human coronavirus (anti-HCoV) and ICAM-1 expression inhibition agents” (Bioorg Med Chem Lett, 2004)
Values after ≈ are worked out from the molar mass of the structure shown. Numbered stars: 1 amine (or outer) side, 2 acyl side, 3 side chain; on linkers, the order of the positions; unused ones are H or OH. Bridge positions count the residues as written; N and C are the ends. Square brackets hold non-standard residues; d marks the D form. Peptide text beside a SMILES is read from it. I, II: the chains in the order shown. Actinocin(1to9) = Cc1c2oc3c(C)ccc(C(=O)[*:2])c3nc-2c(C(=O)[*:1])c(N)c1=O; NMeV = CN[C@H](C(=O)O)C(C)C; Sar = CNCC(=O)O

test system: MRC5; experiment: inhibitory concentration against anti-human coronavirus (HCoV) was determined in MRC-5 cells (human fibroblasts); type: functional, cell-based; call rule not given here
Procedure, shortened: (§1)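 MRC-5 human fibroblasts (1.0×10^5 cells/mL in 3% FBS-DMEM) seeded and held 24 h at 37 °C, then infected with HCoV strain 229E at 20 TCID₅₀/well for 2 h at 37 °C. Compound added afterwards at various concentrations, in triplicate. Cell viability read by XTT after 4 days at 37 °C. Actinomycin D served as positive control.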

Row | SMILES | IC50
1 | COc1cccc2c(=O)oc(-c3ccccc3)nc12 | 6.83 µg/mL (≈ 27 µM)
2 | COc1cccc2c(=O)oc(-c3ccccc3Cl)nc12 | 5.79 µg/mL (≈ 20.1 µM)
3 | COc1cccc2c(=O)oc(-c3ccccc3F)nc12 | 1.92 µg/mL (≈ 7.08 µM)
4 | Cc1c2oc3c(C)ccc(C(=O)N[C@@H]4C(=O)N[C@H](C(C)C)C(=O)N5CCC[C@H]5C(=O)N(C)CC(=O)N(C)[C@@H](C(C)C)C(=O)O[C@@H]4C)c3nc-2c(C(=O)N[C@@H]2C(=O)N[C@H](C(C)C)C(=O)N3CCC[C@H]3C(=O)N(C)CC(=O)N(C)[C@@H](C(C)C)C(=O)O[C@@H]2C)c(N)c1=O [DACTINOMYCIN] (I: T[dV]P[Sar][NMeV] / II: T[dV]P[Sar][NMeV]; ester I:1-I:C, II:1-II:C; linker I:N-II:N via Actinocin(1to9)) | 0.02 µg/mL (≈ 0.0159 µM)
5 | COc1cccc2c(=O)oc(-c3ccc(Br)cc3)nc12 | 6.08 µg/mL (≈ 18.3 µM)
6 | COc1cccc2c(=O)oc(-c3ccc(Cl)cc3)nc12 | 7.59 µg/mL (≈ 26.4 µM)
7 | COc1cccc2c(=O)oc(-c3cccc(Cl)c3)nc12 | 5.06 µg/mL (≈ 17.6 µM)

test system: not listed separately; experiment: Effective dose for inhibition of intercellular adhesion molecule 1 (ICAM 1) expression; type: functional

Row | SMILES | ED50
8 | COc1cccc2c(=O)oc(-c3ccc(Br)cc3)nc12 | 1 µg/mL (≈ 3.01 µM)
9 | COc1cccc2c(=O)oc(-c3ccc(Cl)cc3)nc12 | 0.5 µg/mL (≈ 1.74 µM)

test system: MRC5; experiment: inhibitory concentration against anti-human coronavirus (HCoV) was determined in MRC-5 cells (human fibroblasts); Inactive; type: functional, cell-based; procedure, shortened: as §1

Row | SMILES | IC50
10 | O=c1oc(-c2ccccc2Br)nc2c1ccc1ccccc12 | Not Active
11 | COc1cccc2c(=O)oc(-c3ccccc3Br)nc12 | Not Active
12 | O=c1oc(-c2ccccc2Cl)nc2c1ccc1ccccc12 | Not Active
13 | O=c1oc(-c2ccccc2F)nc2c1ccc1ccccc12 | Not Active
